Activity calls are given as the source filed them. The calls are words filed in the database; no cut-off is given here.
Key:
Cyclic GMP-AMP synthase [1] = molecular target: T1, Cyclic GMP-AMP synthase (Homo sapiens, UniProt Q8N884); experiment: Inhibition of cGAS in human THP1 cells assessed as reduction in salmon sperm dsDNA-induced IFN-beta expression preincubated for 1 hr followed by dsDNA stimulation for 12 hrs by luciferase reporter gene assay; type: cell-based
THP-1 = experiment: Cytotoxicity against human THP1 cells assessed as reduction in cell viability by CellTiterGlo assay; type: cell-based
Cyclic GMP-AMP synthase [2] = molecular target: T1, Cyclic GMP-AMP synthase; experiment: Inhibition of human cGAS (2 to 522 residues) expressed in Sf9 insect cells assessed as reduction in cGAMP level using ISD DNA as substrate in presence of ATP and GTP incubated for 1 hr followed by Cy5-labeled cGAMP addition measured after 1 hr by fluorescence polarization assay
In short: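 Enzyme reaction uses 100 nM cGAS, 100 nM ISD DNA, 1 mM ATP and 0.3 mM GTP in Hepes/NaCl/Tween-20/MgCl2 buffer, pH 7.5, with compounds. Run 1 h at room temperature, then stopped with 50 mM EDTA. Fluorescence polarization read with 620 nm excitation.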

T1 sequence (Q8N884 whole entry): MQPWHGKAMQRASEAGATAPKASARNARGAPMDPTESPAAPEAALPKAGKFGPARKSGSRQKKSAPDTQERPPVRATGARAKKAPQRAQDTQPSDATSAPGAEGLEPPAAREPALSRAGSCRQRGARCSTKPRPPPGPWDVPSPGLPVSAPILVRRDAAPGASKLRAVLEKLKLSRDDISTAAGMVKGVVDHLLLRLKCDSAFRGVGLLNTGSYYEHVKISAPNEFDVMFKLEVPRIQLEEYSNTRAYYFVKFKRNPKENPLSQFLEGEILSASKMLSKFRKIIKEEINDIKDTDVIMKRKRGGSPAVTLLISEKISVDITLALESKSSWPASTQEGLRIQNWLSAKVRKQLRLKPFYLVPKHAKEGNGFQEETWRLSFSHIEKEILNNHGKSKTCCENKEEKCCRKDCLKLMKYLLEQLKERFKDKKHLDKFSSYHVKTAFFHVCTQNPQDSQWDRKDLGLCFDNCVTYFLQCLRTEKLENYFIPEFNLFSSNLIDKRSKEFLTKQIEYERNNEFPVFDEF

O=C(O)CNC(=O)c1cnn2c(O)cc(-c3ccccc3)nc12 was tested, and the inhibition (Cyclic GMP-AMP synthase [1]) was “inactive” and the Activity (THP-1) was “Non-Toxic”.
Work on Oc1cc(-c2ccccc2)nc2nnnn12 yielded an IC50 (Cyclic GMP-AMP synthase [2]) of 78 µM.
In the case of O=C(N[C@H]1CCCC[C@H]1C(=O)O)c1cnn2c(O)cc(-c3ccccc3)nc12, the Activity (THP-1) is reported as “Non-Toxic”.
With O=C(NCCCNc1nc(Nc2cccc(NC(=O)N3CCCC3)c2)ncc1I)c1cccs1 [BX-795] the Activity (THP-1) was “Non-Toxic”.
In the case of C[C@@H](CO)NC(=O)c1cnn2c(O)cc(-c3ccccc3)nc12, the inhibition (Cyclic GMP-AMP synthase [1]) is reported as “inactive” and the Activity (THP-1) is reported as “Non-Toxic”.
With O=C(NCCO)c1cnn2c(O)cc(-c3ccccc3)nc12 the inhibition (Cyclic GMP-AMP synthase [1]) was “inactive” and the Activity (THP-1) was “Non-Toxic”.
